Assays:
S100B [1] = biological target: T1, S100B (Homo sapiens, UniProt P04271); assay: Acrylamide dynamic quenching of peptide Trp in S100B complex; assay type: binding; conditions: Stern-Volmer constant
T1 sequence (P04271 2-92 limits assumed): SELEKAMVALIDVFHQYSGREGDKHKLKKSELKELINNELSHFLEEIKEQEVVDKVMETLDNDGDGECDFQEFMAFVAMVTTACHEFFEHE
In short: (§1)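 Trp quenching was run on 4–8 μM peptide with or without saturating S100 protein, in binding buffer (20 mM Tris, 0.2 mM EDTA, 1 mM TCEP, pH 7.5) containing 5 mM CaCl2 or 5 mM EDTA. Acrylamide was titrated to about 0.6 M final. Intensities were dilution-corrected, fitted to a modified Stern-Volmer equation with a static term, and averages reported.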

S100P [2] = biological target: T2, S100P (Homo sapiens, UniProt P25815); assay: ITC titration of TRTK12 peptides with S100P; assay type: binding; conditions: for ΔCp, exp: heat capacity change upon binding, slope of ΔHcal vs temperature, ITC
T2 sequence (P25815 1-95): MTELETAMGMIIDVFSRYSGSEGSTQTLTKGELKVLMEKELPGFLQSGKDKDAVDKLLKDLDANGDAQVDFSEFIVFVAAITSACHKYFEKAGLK

S100A2 [3] = biological target: T3, S100A2 (Homo sapiens, UniProt P29034); assay: ITC titration of TRTK12 peptides with S100A2; conditions: heat capacity change upon binding, slope of ΔHcal vs temperature
S100A2 [4] = biological target: T3, S100A2; assay: Acrylamide dynamic quenching of peptide Trp in S100A2 complex; assay type: binding; conditions: Stern-Volmer constant
In short: as §1

S100P [5] = biological target: T2, S100P; assay: Steady-state emission fluorescence titration with S100P; assay type: binding; conditions: Trp emission
S100B [6] = biological target: T1, S100B; assay: ITC titration of TRTK12 peptides with S100B; assay type: binding
[7] = ITC fit, Equation 1, 5 mM CaCl2

T3 sequence (P29034 whole entry): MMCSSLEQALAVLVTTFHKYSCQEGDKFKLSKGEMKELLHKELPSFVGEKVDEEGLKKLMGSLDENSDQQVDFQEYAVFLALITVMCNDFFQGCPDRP

Compound	S100B+Peptide KSV (S100B [1]; saturating S100B, 5 mM CaCl2) [M⁻¹]	ΔCp, exp (S100P [2]) [kJ·mol^−1·K^−1]	ΔCp, exp (S100A2 [3]) [kJ·mol^−1·K^−1]	S100A2+Peptide KSV (S100A2 [4]; 5 mM CaCl2) [M⁻¹]	changes in the emission fluorescence intensity of the tryptophan upon peptide binding or dissociation (S100P [5])	stoichiometry n (peptides per S100B dimer) (S100B [6]; [7])	stoichiometry n (peptides per S100P dimer) (S100P [2]; [7])	Kd (S100B [6]) [µM]	S100B+Peptide KSV (S100B [1]; in the presence of 150mM NaCl)	S100A2+Peptide KSV (S100A2 [4]; in the presence of 150mM NaCl)
CC[C@H](C)[C@H](NC(=O)[C@H](CCCCN)NC(=O)[C@@H](NC(=O)[C@H](CCCNC(=N)N)NC(=O)[C@@H](NC(C)=O)[C@@H](C)O)[C@@H](C)O)C(=O)N[C@@H](CC(=O)O)C(=O)N[C@@H](Cc1c[nH]c2ccccc12)C(=O)N[C@@H](CC(N)=O)C(=O)N[C@@H](CCCCN)C(=O)N[C@@H](C)C(=O)N[C@@H](CC(C)C)C(=O)N[C@@H](CO)C(N)=O [TRTKM10]	7.5 ± 0.1	−1.3 ± 0.1								
CC[C@H](C)[C@H](NC(=O)[C@H](CCCCN)NC(=O)[C@H](CC(N)=O)NC(=O)[C@H](Cc1c[nH]c2ccccc12)NC(=O)[C@H](CC(=O)O)NC(=O)[C@H](C)NC(=O)[C@H](CCCCN)NC(=O)[C@@H](NC(=O)[C@H](CCCNC(=N)N)NC(=O)[C@@H](NC(C)=O)[C@@H](C)O)[C@@H](C)O)C(=O)N[C@@H](CC(C)C)C(=O)N[C@@H](CO)C(N)=O [TRTKM5]	2.8 ± 0.1	−1.2 ± 0.1	−0.9 ± 0.1	8.9 ± 0.2	no observable changes					
CC[C@H](C)[C@H](NC(=O)[C@H](CCCCN)NC(=O)[C@H](CC(N)=O)NC(=O)[C@H](Cc1c[nH]c2ccccc12)NC(=O)[C@H](CC(=O)O)NC(=O)[C@@H](NC(=O)[C@H](CCCCN)NC(=O)[C@@H](NC(=O)[C@H](CCCNC(=N)N)NC(=O)[C@@H](NC(C)=O)[C@@H](C)O)[C@@H](C)O)[C@@H](C)CC)C(=O)N[C@@H](C)C(=O)N[C@@H](CO)C(N)=O [TRTKM11]	7.2 ± 0.1	−1.8 ± 0.1	−1.6 ± 0.1	8.7 ± 0.2		1	1			
CC[C@H](C)[C@H](NC(=O)[C@H](C)NC(=O)[C@H](CC(N)=O)NC(=O)[C@H](Cc1c[nH]c2ccccc12)NC(=O)[C@H](CC(=O)O)NC(=O)[C@@H](NC(=O)[C@H](CCCCN)NC(=O)[C@@H](NC(=O)[C@H](CCCNC(=N)N)NC(=O)[C@@H](NC(C)=O)[C@@H](C)O)[C@@H](C)O)[C@@H](C)CC)C(=O)N[C@@H](CC(C)C)C(=O)N[C@@H](CO)C(N)=O [TRTKM9]	7.2 ± 0.2	−1.0 ± 0.1	−0.4 ± 0.1	6.1 ± 1.1	no observable changes			1.7 ± 0.1		
CC[C@H](C)[C@H](NC(=O)[C@H](CCCCN)NC(=O)[C@H](CC(N)=O)NC(=O)[C@H](Cc1c[nH]c2ccccc12)NC(=O)[C@H](CC(=O)O)NC(=O)[C@@H](NC(=O)[C@H](CCCCN)NC(=O)[C@@H](NC(=O)[C@H](CCCNC(=N)N)NC(=O)[C@H](C)NC(C)=O)[C@@H](C)O)[C@@H](C)CC)C(=O)N[C@@H](CC(C)C)C(=O)N[C@@H](CO)C(N)=O [TRTKM1]	2.4 ± 0.1	−0.9 ± 0.1	−0.8 ± 0.1	4.3 ± 0.2						
CC[C@H](C)[C@H](NC(=O)[C@H](CCCCN)NC(=O)[C@@H](NC(=O)[C@H](CCCNC(=N)N)NC(=O)[C@@H](NC(C)=O)[C@@H](C)O)[C@@H](C)O)C(=O)N[C@@H](C)C(=O)N[C@@H](Cc1c[nH]c2ccccc12)C(=O)N[C@@H](CC(N)=O)C(=O)N[C@@H](CCCCN)C(=O)N[C@H](C(=O)N[C@@H](CC(C)C)C(=O)N[C@@H](CO)C(N)=O)[C@@H](C)CC [TRTKM6]		−0.9 ± 0.1	−0.7 ± 0.1		no observable changes				3.7 ± 0.1 ^a M^−1	4.7 ± 0.1 ^a M^−1

Reference: article PMC3839042 (Biochemistry, 2013)
